Converted amounts (≈) assume the structure as drawn.
Tested on: Mycobacterium tuberculosis
Test: Antimicrobial activity against Mycobacterium tuberculosis H37Rv ATCC 27294 expressing luciferase reporter gene infected in mouse J774 macrophages assessed as intracellular growth inhibition at 1 uM after 4 days by luminometry relative to untreated control
Assay type: functional
Conditions: H37Rv ATCC 27294, J774, 96 h, read-out: GI
How it was run: (§1)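 J774.A1 murine macrophages were seeded at 40,000 cells/well, recovered overnight and infected with luminescent H37Rv. From 24 h post-infection, cells were treated for 4 days in DMEM with penicillin and fungizone, without gentamicin. Growth was read by luminescence after 1% n-decanal and expressed as percent inhibition versus untreated, in triplicate. Macrophage viability was checked by trypan blue.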

Structure (SMILES) | inhibition of growth at 1 µM [%]
O=C1c2ccccc2-c2nccc3nc(-c4ccccc4)cc1c23 | 32.6
CN(C)/C=C/c1nc(-c2ccccc2)cc2c1C(=O)c1ccccc1C2=O | 34.6
NNC(=O)c1ccncc1 [ISONIAZID] | 92.8
Cc1ccc(-c2cc3c(c(/C=C/N(C)C)n2)C(=O)c2ccccc2C3=O)cc1 | 36.2

Tested on: Mycobacterium tuberculosis
Test: Antimicrobial activity against Mycobacterium tuberculosis H37Rv ATCC 27294 expressing luciferase reporter gene assessed as growth inhibition at 0.1 uM after 6 days by luminometry relative to control
Assay type: functional
Conditions: H37Rv ATCC 27294, 144 h, read-out: GI
How it was run: (§2)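 Single-concentration screen of the luminescent H37Rv reporter strain in 7H9-10% FCS, inoculated at 50,000 RLU/ml, 6 days at 37 °C. Luminescence was read after n-decanal addition. Percent inhibition is versus the untreated culture, as the mean of triplicate cultures.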

Structure (SMILES) | inhibition of growth at 0.1 µM [%]
O=C1c2ccccc2-c2nccc3nc(-c4ccccc4)cc1c23 | 67
CN(C)/C=C/c1nc(-c2ccccc2)cc2c1C(=O)c1ccccc1C2=O | 45
NNC(=O)c1ccncc1 [ISONIAZID] | 99
Cc1ccc(-c2cc3c(c(/C=C/N(C)C)n2)C(=O)c2ccccc2C3=O)cc1 | 39

Tested on: Mycobacterium tuberculosis
Test: Antimicrobial activity against Mycobacterium tuberculosis H37Rv ATCC 27294 expressing luciferase reporter gene assessed as growth inhibition at 1 uM after 6 days by luminometry relative to control
Assay type: functional
Conditions: H37Rv ATCC 27294, 144 h, read-out: GI
How it was run: as §2

Structure (SMILES) | inhibition of growth at 1 µM [%]
O=C1c2ccccc2-c2nccc3nc(-c4ccccc4)cc1c23 | 95
CN(C)/C=C/c1nc(-c2ccccc2)cc2c1C(=O)c1ccccc1C2=O | 100
NNC(=O)c1ccncc1 [ISONIAZID] | 100
Cc1ccc(-c2cc3c(c(/C=C/N(C)C)n2)C(=O)c2ccccc2C3=O)cc1 | 100

Tested on: Mycobacterium tuberculosis
Test: Antimicrobial activity against Mycobacterium tuberculosis H37Rv ATCC 27294 expressing luciferase reporter gene assessed as reduction in bacterial count after 6 days by luminometry
Assay type: functional
Conditions: H37Rv ATCC 27294, 144 h
How it was run: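 MIC by serial dilution in the 6-day luminescent H37Rv assay (7H9-10% FCS, 50,000 RLU/ml inoculum, triplicate wells, n-decanal read-out). MIC is the concentration giving at least one log10 reduction in signal versus the untreated control.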

Structure (SMILES) | MIC90 [µM]
O=C1c2ccccc2-c2nccc3nc(-c4ccccc4)cc1c23 | 1.2 (≈ 0.37 µg/mL)
CN(C)/C=C/c1nc(-c2ccccc2)cc2c1C(=O)c1ccccc1C2=O | 1.4 (≈ 0.496 µg/mL)
NNC(=O)c1ccncc1 [ISONIAZID] | 0.09 (≈ 0.0123 µg/mL)
Cc1ccc(-c2cc3c(c(/C=C/N(C)C)n2)C(=O)c2ccccc2C3=O)cc1 | 1.5 (≈ 0.553 µg/mL)

Tested on: Mycobacterium avium subsp. paratuberculosis
Test: Antimicrobial activity against Mycobacterium avium subsp. paratuberculosis ATCC 15769 expressing luciferase reporter gene assessed as growth inhibition after 6 days by luminometry
Assay type: functional
Conditions: ATCC 15769, 144 h

Structure (SMILES) | GI50 [µM]
O=C1c2ccccc2-c2nccc3nc(-c4ccccc4)cc1c23 | 3.21
CN(C)/C=C/c1nc(-c2ccccc2)cc2c1C(=O)c1ccccc1C2=O | 3.68
Cc1ccc(-c2cc3c(c(/C=C/N(C)C)n2)C(=O)c2ccccc2C3=O)cc1 | 4.83

Tested on: not listed separately
Test: Antimicrobial activity against Mycobacterium avium subsp. avium ATCC 19698 expressing luciferase reporter gene assessed as growth inhibition after 6 days by luminometry
Assay type: functional
Conditions: ATCC 19698, 144 h

Structure (SMILES) | GI50 [µM]
O=C1c2ccccc2-c2nccc3nc(-c4ccccc4)cc1c23 | 4.22
CN(C)/C=C/c1nc(-c2ccccc2)cc2c1C(=O)c1ccccc1C2=O | 4.89
Cc1ccc(-c2cc3c(c(/C=C/N(C)C)n2)C(=O)c2ccccc2C3=O)cc1 | 3.69

Tested on: Mycobacterium tuberculosis
Test: Antimicrobial activity against Mycobacterium tuberculosis H37Rv ATCC 27294 expressing luciferase reporter gene infected in mouse J774 macrophages assessed as intracellular growth inhibition at 2 uM after 4 days by luminometry relative to untreated control
Assay type: functional
Conditions: H37Rv ATCC 27294, J774, 96 h, read-out: GI
How it was run: as §1

Structure (SMILES) | inhibition of growth at 2 µM [%]
O=C1c2ccccc2-c2nccc3nc(-c4ccccc4)cc1c23 | 48.2
CN(C)/C=C/c1nc(-c2ccccc2)cc2c1C(=O)c1ccccc1C2=O | 49.5
NNC(=O)c1ccncc1 [ISONIAZID] | 97.3
Cc1ccc(-c2cc3c(c(/C=C/N(C)C)n2)C(=O)c2ccccc2C3=O)cc1 | 48.7

Tested on: Mycobacterium tuberculosis
Test: Antimicrobial activity against Mycobacterium tuberculosis H37Rv ATCC 27294 expressing luciferase reporter gene assessed as growth inhibition at 10 uM after 6 days by luminometry relative to control
Assay type: functional
Conditions: H37Rv ATCC 27294, 144 h, read-out: GI
How it was run: as §2

Structure (SMILES) | inhibition of growth at 10 µM [%]
O=C1c2ccccc2-c2nccc3nc(-c4ccccc4)cc1c23 | 100
CN(C)/C=C/c1nc(-c2ccccc2)cc2c1C(=O)c1ccccc1C2=O | 100
NNC(=O)c1ccncc1 [ISONIAZID] | 100
Cc1ccc(-c2cc3c(c(/C=C/N(C)C)n2)C(=O)c2ccccc2C3=O)cc1 | 100

Tested on: Mycobacterium ulcerans
Test: Antimicrobial activity against Mycobacterium ulcerans 1615 expressing luciferase reporter gene assessed as growth inhibition after 6 days by luminometry
Assay type: functional
Conditions: Mycobacterium ulcerans, 1615, 144 h
How it was run: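 Luminescent M. ulcerans 1615 carrying pSMT1 luciferase plasmid, grown at 32 °C in 7H9 with 10% OADC and 0.2% glycerol. Serial dilutions from 10 mM DMSO stocks in 7H9 + 10% FCS; bacteria dosed at 50,000 RLU/ml, triplicate wells. After 6 days, light read over 10 s following 1% n-decanal in ethanol. GI50 taken at 50% growth reduction versus untreated culture.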

Structure (SMILES) | GI50 [µM]
O=C1c2ccccc2-c2nccc3nc(-c4ccccc4)cc1c23 | 10.6
CN(C)/C=C/c1nc(-c2ccccc2)cc2c1C(=O)c1ccccc1C2=O | 8.65
Cc1ccc(-c2cc3c(c(/C=C/N(C)C)n2)C(=O)c2ccccc2C3=O)cc1 | 8.59

Tested on: not listed separately
Test: Therapeutic index, ratio of IC50 for human HepG2/C3A cells to GI50 for Mycobacterium tuberculosis H37Rv ATCC 27294
Assay type: cell-based
Conditions: read-out: TI
How it was run: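 TI is NI50/GI50. NI50 came from a neutral red uptake assay in C3A hepatocytes (40,000 cells/well, 24 h exposure at 37 °C, 3 h dye, OD 530 nm with 620 nm reference): the concentration reducing dye uptake by 50%. GI50 came from the 6-day luminescent H37Rv assay.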

Structure (SMILES) | selectivity ratio
O=C1c2ccccc2-c2nccc3nc(-c4ccccc4)cc1c23 | 39.1
CN(C)/C=C/c1nc(-c2ccccc2)cc2c1C(=O)c1ccccc1C2=O | 46.9
Cc1ccc(-c2cc3c(c(/C=C/N(C)C)n2)C(=O)c2ccccc2C3=O)cc1 | 40.4

Tested on: not listed separately
Test: Cytotoxicity against human HepG2/C3A cells after 24 hrs by neutral red dye uptake assay
Assay type: cell-based
Conditions: not given

Structure (SMILES) | IC50 [µM]
O=C1c2ccccc2-c2nccc3nc(-c4ccccc4)cc1c23 | 21.5
CN(C)/C=C/c1nc(-c2ccccc2)cc2c1C(=O)c1ccccc1C2=O | 24.4
Cc1ccc(-c2cc3c(c(/C=C/N(C)C)n2)C(=O)c2ccccc2C3=O)cc1 | 27.9

Tested on: Mycobacterium tuberculosis
Test: Antimicrobial activity against Mycobacterium tuberculosis H37Rv ATCC 27294 expressing luciferase reporter gene assessed as growth inhibition after 6 days by luminometry
Assay type: functional
Conditions: H37Rv ATCC 27294, 144 h
How it was run: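 Luminescent H37Rv (pSMT1, V. harveyi luciferase) was declumped by filtration, adjusted to 50,000 RLU/ml in 7H9-10% FCS, and exposed to serial compound dilutions in triplicate for 6 days at 37 °C. Light was read for 10 s after adding 1% n-decanal. GI50 is the concentration giving 50% growth reduction versus untreated culture.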

Structure (SMILES) | GI50 [µM]
O=C1c2ccccc2-c2nccc3nc(-c4ccccc4)cc1c23 | 0.55
CN(C)/C=C/c1nc(-c2ccccc2)cc2c1C(=O)c1ccccc1C2=O | 0.52
NNC(=O)c1ccncc1 [ISONIAZID] | 0.01
Cc1ccc(-c2cc3c(c(/C=C/N(C)C)n2)C(=O)c2ccccc2C3=O)cc1 | 0.69

Tested on: Mycobacterium tuberculosis
Test: Antimicrobial activity against Mycobacterium tuberculosis H37Rv ATCC 27294 expressing luciferase reporter gene infected in mouse J774 macrophages assessed as intracellular growth inhibition at 0.5 uM after 4 days by luminometry relative to untreated control
Assay type: functional
Conditions: H37Rv ATCC 27294, J774, 96 h, read-out: GI
How it was run: as §1

Structure (SMILES) | inhibition of growth at 0.5 µM [%]
O=C1c2ccccc2-c2nccc3nc(-c4ccccc4)cc1c23 | 14.6
CN(C)/C=C/c1nc(-c2ccccc2)cc2c1C(=O)c1ccccc1C2=O | 13.4
NNC(=O)c1ccncc1 [ISONIAZID] | 76.4
Cc1ccc(-c2cc3c(c(/C=C/N(C)C)n2)C(=O)c2ccccc2C3=O)cc1 | 15.9
